# Published values gathered from unrelated publications.
# Each line is one published result; the experiments were not run side by side.
# Target: Dual specificity mitogen-activated protein kinase kinase 2 (MAP2K2, Homo sapiens, UniProt P36507)
Structure (SMILES),effect on,mode,technique,concentration,quantity,value
Cc1nn(C)cc1-c1nc2c(N3CCN(Cc4ccc(Cl)cc4)CC3)c(Cl)cnc2[nH]1,binding,,competition with immobilised ligand,1 µM,remaining binding,100%
Cn1cc(-c2cc(F)cc(N3CCn4c(cc5c4CCCC5)C3=O)c2CO)cc(Nc2ccc(N3CCN(C4COC4)CC3)cn2)c1=O,enzyme activity,inhibitor,,0.1 µM,inhibition,11%
COc1cc(Nc2ncc(F)c(Nc3ccc4c(n3)NC(=O)C(C)(C)O4)n2)cc(OC)c1OC,binding,,competition with immobilised ligand,10 µM,inhibition,87%
CC(C)(C)c1cc(C=C(C#N)C#N)cc(Br)c1O,enzyme activity,inhibitor,,0.5 µM,remaining activity,85.8%
Cn1cc(-c2cccc(N3CCc4c(sc5c4CC(C)(C)C5)C3=O)c2CO)cc(Nc2ccncn2)c1=O,enzyme activity,inhibitor,,1 µM,inhibition,5%
COc1ncccc1-c1cnn2ccc(N3CCN(C(=O)OC(C)C)CC3)nc12,binding,,competition with immobilised ligand,1 µM,remaining binding,91%
Cn1cncc1[C@@](O)(COc1ccc(C#N)cc1-c1ccc(OC(F)(F)F)cc1)c1ccc(C#N)cc1,cell-free assay,,competition with immobilised ligand,1 µM,remaining binding,74%
Nc1ncc(-c2nc(N3CCOCC3)nc(N3CCOCC3)n2)c(C(F)F)n1,binding,,competition with immobilised ligand,10 µM,remaining binding,77%
O=c1[nH]c2ccccc2n1C1CCN(Cc2ccc(-c3[nH]c4cc5ncnc5cc4nc3-c3ccccc3)cc2)CC1,cell-free assay,,,0.5 µM,remaining signal,86.6%
N#CC1(c2ccccn2)CCN(Cc2cc(C(=O)O)c(=O)n3ccccc23)CC1,cell-free assay,,competition with immobilised ligand,1 µM,remaining binding,100%
